According to ChEMBL document CHEMBL3745596, “Chlorophenoxy aminoalkyl derivatives as histamine H(3)R ligands and antiseizure agents” (Bioorg Med Chem, 2016):
Active and inactive are the calls of the source.

Tests used:
[1] = Antiproliferative activity against human IMR32 cells assessed as cell viability after 48 hrs by formazan EZ4U dye based assay; conditions: IMR-32, 48 h
Summary of the method: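 HEK-293 (1.5 × 10⁴/well) or IMR-32 (2 × 10⁴/well) cells in DMEM with 10% FBS, 37 °C, 5% CO₂, grown 24 h to about 60% confluence; compounds 0.01–250 µM final, DMSO at most 1%, 48 h.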

Histamine H3 receptor = Histamine H3 receptor (Homo sapiens, UniProt Q9Y5N1); test: Displacement of [3H]-Nalpha-methylhistamine from human recombinant histamine H3 receptor expressed in HEK293 cells after 90 mins; type: cell-based
Histamine H3 receptor, sequence (Q9Y5N1 whole entry): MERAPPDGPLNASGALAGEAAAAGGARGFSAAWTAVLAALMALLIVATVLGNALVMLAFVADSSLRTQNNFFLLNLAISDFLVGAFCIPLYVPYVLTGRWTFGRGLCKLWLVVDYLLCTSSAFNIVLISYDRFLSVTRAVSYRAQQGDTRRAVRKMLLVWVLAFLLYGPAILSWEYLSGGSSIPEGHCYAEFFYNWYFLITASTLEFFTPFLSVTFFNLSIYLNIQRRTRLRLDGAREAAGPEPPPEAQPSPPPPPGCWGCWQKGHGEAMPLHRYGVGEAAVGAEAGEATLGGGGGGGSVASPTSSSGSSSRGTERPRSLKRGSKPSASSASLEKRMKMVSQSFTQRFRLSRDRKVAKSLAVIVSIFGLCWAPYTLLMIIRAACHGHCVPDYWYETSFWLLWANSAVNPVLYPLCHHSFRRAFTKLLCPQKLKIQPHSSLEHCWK

Mus musculus [2] = test: Anticonvulsant activity in CF1 albino mouse assessed as protection against maximal electroshock-induced seizure at 30 mg/kg, ip after 0.5 hrs; type: functional, organism-based
Summary of the method: (§1)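 Male CF-1 mice dosed ip as suspension in 0.5% methylcellulose. Corneal electrodes deliver 60 Hz alternating current, 50 mA for […], after a drop of 0.5% tetracaine HCl in 0.9% NaCl per eye. Protection means abolition of hindlimb tonic extension; scored as protected/tested, or ED50 with 95% confidence interval.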

Mus musculus [3] = test: Anticonvulsant activity in CF1 albino mouse assessed as protection against maximal electroshock-induced seizure at 30 mg/kg, ip after 4 hrs; type: functional, organism-based; summary of the method: as §1
Mus musculus [4] = test: Anticonvulsant activity in CF1 albino mouse assessed as protection against maximal electroshock-induced seizure at 100 mg/kg, ip after 0.5 hrs; type: functional, organism-based; summary of the method: as §1
Mus musculus [5] = test: Anticonvulsant activity in CF1 albino mouse assessed as protection against maximal electroshock-induced seizure at 100 mg/kg, ip after 4 hrs; type: functional, organism-based; summary of the method: as §1
Mus musculus [6] = test: Anticonvulsant activity in CF1 albino mouse assessed as protection against subcutaneous pentetrazole-induced seizure at 30 mg/kg, ip after 0.5 hrs; type: functional, organism-based
Summary of the method: (§2)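 Male CF-1 mice, ip in 0.5% methylcellulose; pentetrazole at CD97 (85 mg/kg) injected subcutaneously in a loose fold of neck skin. Observed 30 min; absence of even a threshold seizure (single clonic spasm lasting at least 5 s) counted as protection. Scored protected/tested, or ED50.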

Mus musculus [7] = test: Anticonvulsant activity in CF1 albino mouse assessed as protection against subcutaneous pentetrazole-induced seizure at 30 mg/kg, ip after 4 hrs; type: functional, organism-based; summary of the method: as §2
Mus musculus [8] = test: Anticonvulsant activity in CF1 albino mouse assessed as protection against subcutaneous pentetrazole-induced seizure at 100 mg/kg, ip after 4 hrs; type: functional, organism-based; summary of the method: as §2
Mus musculus [9] = test: Neurotoxicity in CF1 albino mouse at 30 mg/kg, ip after 0.5 hrs by rotarod test; type: toxicity, organism-based; conditions: in vivo
Summary of the method: (§3)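 Rotarod neurotoxicity in male albino CF-1 mice dosed ip with compound suspended in 0.5% methylcellulose. Animal placed on a 1 inch diameter knurled plastic rod rotating at 6 rpm. Neurotoxicity scored when the animal falls off three times within 1 min. Readout is number of animals toxic/number tested at the stated time after dosing. TD50 with 95% confidence interval from the quantitative study.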

Mus musculus [10] = test: Neurotoxicity in CF1 albino mouse at 30 mg/kg, ip after 4 hrs by rotarod test; type: toxicity, organism-based; conditions: in vivo; summary of the method: as §3
Mus musculus [11] = test: Neurotoxicity in CF1 albino mouse at 100 mg/kg, ip after 4 hrs by rotarod test; type: toxicity, organism-based; conditions: in vivo; summary of the method: as §3
Mus musculus [12] = test: Neurotoxicity in CF1 albino mouse at 300 mg/kg, ip after 4 hrs by rotarod test; type: toxicity, organism-based; conditions: in vivo; summary of the method: as §3
Mus musculus [13] = test: Anticonvulsant activity in CF1 albino mouse assessed as protection against maximal electroshock-induced seizure at 3 mg/kg, ip after 0.5 hrs; type: functional, organism-based; summary of the method: as §1
Mus musculus [14] = test: Anticonvulsant activity in CF1 albino mouse assessed as protection against maximal electroshock-induced seizure at 10 mg/kg, ip after 0.5 hrs; type: functional, organism-based; summary of the method: as §1
Mus musculus [15] = test: Anticonvulsant activity in CF1 albino mouse assessed as protection against subcutaneous pentetrazole-induced seizure at 100 mg/kg, ip after 0.5 hrs; type: functional, organism-based; summary of the method: as §2
Mus musculus [16] = test: Neurotoxicity in CF1 albino mouse at 3 mg/kg, ip after 0.5 hrs by rotarod test; type: toxicity, organism-based; conditions: in vivo; summary of the method: as §3
Mus musculus [17] = test: Neurotoxicity in CF1 albino mouse at 10 mg/kg, ip after 0.5 hrs by rotarod test; type: toxicity, organism-based; conditions: in vivo
Summary of the method: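 Rotarod neurotoxicity in male CF-1 mice dosed ip as 0.5% methylcellulose suspension: mouse placed on 1 inch knurled rod rotating at 6 rpm; toxicity when the animal falls off three times within 1 min, with other signs noted. Scored as toxic/tested at 0.5 h and 4 h.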

Mus musculus [18] = test: Neurotoxicity in CF1 albino mouse assessed as unable to grasp rotarod and death at 100 mg/kg, ip after 0.5 hrs by rotarod test; type: toxicity, organism-based; conditions: in vivo
Summary of the method: (§4)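 Male albino CF-1 mice dosed ip with compound suspended in 0.5% methylcellulose, then placed on a 1-inch knurled plastic rod turning at 6 rpm. A fall three times within 1 min counted as neurotoxicity. Observations were made at 0.5 h and 4 h after dosing. Result given as animals showing toxicity per animals tested, with the kind of toxicity recorded.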

Mus musculus [19] = test: Neurotoxicity in CF1 albino mouse assessed as death at 300 mg/kg, ip after 0.5 hrs by rotarod test; type: toxicity, organism-based; conditions: in vivo; summary of the method: as §4
Rattus norvegicus = test: Anticonvulsant activity in Sprague-Dawley rat assessed as protection against maximal electroshock-induced seizure at 30 mg/kg, po; type: functional
Mus musculus [20] = test: Anticonvulsant activity in CF1 albino mouse assessed as protection against 6 Hz-psychomotor-induced seizure at 50 mg/kg, ip after 0.5 hrs; type: functional, organism-based
Summary of the method: (§5)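 Male CF-1 mice, ip suspension in 0.5% methylcellulose. Corneal stimulation 0.2 ms monopolar rectangular pulses at 6 Hz, 32 mA for 3 s via constant-current device; mice without minimal clonic phase seizure counted protected. Groups of four; read at 0.25, 0.5, 1, 2, 4 h; result as protected/tested.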

Mus musculus [21] = test: Anticonvulsant activity in CF1 albino mouse assessed as protection against 6 Hz-psychomotor-induced seizure at 50 mg/kg, ip after 1 hr; type: functional, organism-based; summary of the method: as §5
Mus musculus [22] = test: Anticonvulsant activity in CF1 albino mouse assessed as protection against 6 Hz-psychomotor-induced seizure at 50 mg/kg, ip after 2 hrs; type: functional, organism-based; summary of the method: as §5
Mus musculus [23] = test: Anticonvulsant activity in CF1 albino mouse assessed as protection against 6 Hz-psychomotor-induced seizure at 50 mg/kg, ip after 4 hrs; type: functional, organism-based; summary of the method: as §5
Mus musculus [24] = test: Neurotoxicity in CF1 albino mouse at 50 mg/kg, ip after 1 hr by rotarod test; type: toxicity, organism-based; conditions: in vivo; summary of the method: as §3
Mus musculus [25] = test: Neurotoxicity in CF1 albino mouse at 50 mg/kg, ip after 2 hrs by rotarod test; type: toxicity, organism-based; conditions: in vivo; summary of the method: as §3
Mus musculus [26] = test: Neurotoxicity in CF1 albino mouse at 50 mg/kg, ip after 4 hrs by rotarod test; type: toxicity, organism-based; conditions: in vivo; summary of the method: as §3
Mus musculus [27] = test: Anticonvulsant activity in ip dosed CF1 albino mouse assessed as protection against maximal electroshock-induced seizure after 0.25 hrs; type: functional; summary of the method: as §1
Mus musculus [28] = test: Anticonvulsant activity in ip dosed CF1 albino mouse assessed as protection against subcutaneous pentetrazole-induced seizure after 0.25 hrs; type: functional; summary of the method: as §2
Mus musculus [29] = test: Protective index, ratio of TD50 for ip dosed CF1 albino mouse to ED50 for ip dosed CF1 albino mouse assessed as protection against maximal electroshock-induced seizure after 0.25 hrs; type: functional
Mus musculus [30] = test: Anticonvulsant activity in CF1 albino mouse assessed as protection against 6 Hz-psychomotor-induced seizure at 50 mg/kg, ip after 0.25 hrs; type: functional, organism-based; summary of the method: as §5
Mus musculus [31] = test: Neurotoxicity in CF1 albino mouse at 50 mg/kg, ip after 0.25 hrs by rotarod test; type: toxicity, organism-based; conditions: in vivo; summary of the method: as §3
Mus musculus [32] = test: Anticonvulsant activity in CF1 albino mouse assessed as protection against 6 Hz-psychomotor-induced seizure at 30 mg/kg, ip after 0.25 to 4 hrs; type: functional, organism-based; summary of the method: as §5
Mus musculus [33] = test: Neurotoxicity in CF1 albino mouse at 30 mg/kg, ip after 0.25 to 4 hrs by rotarod test; type: toxicity, organism-based; conditions: in vivo; summary of the method: as §3

SMILES	Ki (Histamine H3 receptor) [nM]	Activity (Mus musculus [2])	Activity (Mus musculus [3])	Activity (Mus musculus [4])	Activity (Mus musculus [5])	Activity (Mus musculus [6])	Activity (Mus musculus [7])	Activity (Mus musculus [8])	Activity (Mus musculus [9])	Activity (Mus musculus [10])	Activity (Mus musculus [11])	Activity (Mus musculus [12])	Activity (Mus musculus [13])	Activity (Mus musculus [14])	Activity (Mus musculus [15])	Activity (Mus musculus [16])	Activity (Mus musculus [17])	Activity (Mus musculus [18])	Activity (Mus musculus [19])	Activity (Rattus norvegicus)	also measured
COc1cccc2c1C(=O)c1c(O)c3c(c(O)c1C2=O)C[C@@](O)(C(=O)CO)C[C@@H]3O[C@H]1C[C@H](N)[C@H](O)[C@H](C)O1 [DOXORUBICIN]	–	–	–	–	–	–	–	–	–	–	–	–	–	–	–	–	–	–	–	–	IC50 [1]: 5.1 nM
Clc1cccc(OCCCCCCCN2CCCCCC2)c1.O=C(O)C(=O)O	> 150000	inactive	inactive	Active	inactive	inactive	inactive	inactive	Non-toxic	Non-toxic	Non-toxic	Non-toxic	–	–	–	–	–	–	–	–	–
Clc1cccc(OCCCCCCN2CCCCC2)c1.O=C(O)C(=O)O	255	Active	inactive	Active	Active	inactive	inactive	inactive	Non-toxic	Non-toxic	Non-toxic	Non-toxic	inactive	inactive	inactive	Non-toxic	Non-toxic	Toxic	Toxic	25%	Activity (Mus musculus [20]): inactive; Activity (Mus musculus [21]): inactive; Activity (Mus musculus [22]): inactive; Activity (Mus musculus [23]): inactive; Activity (Mus musculus [24]): Non-toxic; Activity (Mus musculus [25]): Non-toxic; Activity (Mus musculus [26]): Non-toxic
CC1CCCN(CCCCCCCOc2cccc(Cl)c2)C1.O=C(O)C(=O)O (configuration not stated)	466	inactive	inactive	Active	Active	inactive	inactive	inactive	Non-toxic	Non-toxic	Non-toxic	Non-toxic	–	–	inactive	–	–	Toxic	Toxic	–	–
Nc1nnc(-c2cccc(Cl)c2Cl)c(N)n1 [LAMOTRIGINE]	–	–	–	–	–	–	–	–	–	–	–	–	–	–	–	–	–	–	–	–	ED50 (Mus musculus [27]): 7.47 mg/kg; ED50 (Mus musculus [28]): > 40 mg/kg; Ratio TD50/ED50 (Mus musculus [29]): 4
Clc1ccc(OCCCCCCCN2CCCCCC2)cc1.O=C(O)C(=O)O	203	Active	inactive	Active	Active	inactive	inactive	–	Non-toxic	Non-toxic	Non-toxic	Non-toxic	inactive	inactive	–	Non-toxic	Non-toxic	Toxic	–	25%	Activity (Mus musculus [30]): inactive; Activity (Mus musculus [22]): inactive; Activity (Mus musculus [23]): inactive; Activity (Mus musculus [31]): Non-toxic; Activity (Mus musculus [25]): Non-toxic; Activity (Mus musculus [26]): Non-toxic
CC1CCN(CCCCCCOc2cccc(Cl)c2)CC1.O=C(O)C(=O)O	412	Active	inactive	Active	Active	inactive	inactive	–	Non-toxic	Non-toxic	Non-toxic	Non-toxic	inactive	inactive	–	Non-toxic	Non-toxic	–	Toxic	25%	Activity (Mus musculus [30]): Active; Activity (Mus musculus [24]): Non-toxic; Activity (Mus musculus [25]): Non-toxic; Activity (Mus musculus [26]): Non-toxic
Clc1ccc(OCCCCCN2CCCCC2)cc1.O=C(O)C(=O)O	427	Active	inactive	Active	–	inactive	inactive	inactive	Non-toxic	Non-toxic	Non-toxic	Non-toxic	inactive	inactive	inactive	Non-toxic	Non-toxic	Toxic	Toxic	inactive	–
Clc1cccc(OCCCCCCN2CCCCCC2)c1.O=C(O)C(=O)O	293	Active	inactive	Active	–	inactive	inactive	–	–	Non-toxic	Non-toxic	Non-toxic	inactive	inactive	inactive	Non-toxic	Non-toxic	Toxic	Toxic	–	Activity (Mus musculus [30]): inactive; Activity (Mus musculus [20]): inactive; Activity (Mus musculus [21]): inactive; Activity (Mus musculus [22]): inactive; Activity (Mus musculus [23]): inactive; Activity (Mus musculus [32]): inactive; Activity (Mus musculus [33]): Non-toxic
CCC1(c2ccccc2)C(=O)NC(=O)NC1=O [PHENOBARBITAL]	–	–	–	–	–	–	–	–	–	–	–	–	–	–	–	–	–	–	–	–	ED50 (Mus musculus [27]): 21.8 mg/kg; ED50 (Mus musculus [28]): 13.2 mg/kg
CCCC(CCC)C(=O)O [VALPROIC ACID]	–	–	–	–	–	–	–	–	–	–	–	–	–	–	–	–	–	–	–	–	ED50 (Mus musculus [28]): 220 mg/kg
